Data on one compound can be found in ChEMBL document CHEMBL1153547, “Rifampin inhibits prostaglandin E2 production and arachidonic acid release in human alveolar epithelial cells” (Antimicrob Agents Chemother, 2007).

Active and inactive are the calls of the source. The rule behind the calls is not given here.

Series [1] relates to A549. The experiment in a line: Cytotoxicity against human A549 cells assessed as cell viability by neutral red uptake assay. It counts as cell-based. The gist of the method: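 A549 cells in 96-well plates, after treatment, given neutral red at 0.05% final in fresh medium for 1 h. Cells washed with cold PBS containing Ca2+ and Mg2+, then dye extracted with Sorenson's citrate buffer-ethanol. Absorbance read at 540 nm. Viability taken as the absorbance ratio of treated to untreated cells.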

Series [2] has as its system A549. In words: Inhibition of IL-1-beta-induced COX2 expression in human A549 cells at 50 ug/ml measured after 24 hrs of IL1-beta challenge by Western blot analysis. It counts as functional, cell-based. The gist of the method:
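A549 cells (2 x 10^6 per 3-cm dish) grown 24 h, then 24 h in serum- and antibiotic-free medium. Treated with IL-1ß (1 ng/ml) ± rifampin (50 µg/ml) for 24 h, then lysed in SDS buffer and denatured at 95°C. Blocked in 5% milk/TBST, then rabbit anti-COX-2 (1:1,000) overnight at 4°C. HRP secondary used and detected by ECL, with β-actin as comparator and densitometry.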
In general terms: In western blotting, separated proteins are transferred to a membrane and probed.

For series [3], the system named is A549. The experiment in a line: Immunomodulatory effect in human A549 cells assessed as reduction in IL-1-beta-induced [3H]arachidonic acid release at 50 ug/ml measured after 2 hrs of IL1-beta challenge by liquid scintillation counting. It counts as functional. More on the design: scale not given: the % may be the effect or the level left. Put shortly: (§1)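 A549 cells (2 x 10^6 per 3-cm plate), grown 24 h, labeled 4 h with [3H]AA at 0.5 µCi/ml in serum-free medium, then washed five times. Incubated in serum-free medium with 1 mg/ml BSA plus IL-1ß (1 ng/ml) ± rifampin, or rifampin alone, or medium alone, for 4 h unless another time is stated. Supernatant counted by liquid scintillation. Release given as % of incorporated label. Inhibition = 100 x [(IL-1ß – medium) – (IL-1ß+rif – rif alone)]/(IL-1ß – medium).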

Series [4] deals with A549. In words: Immunomodulatory effect in human A549 cells assessed as reduction in IL-1-beta-induced [3H]arachidonic acid release measured after 4 hrs of IL1-beta challenge by liquid scintillation counting. It counts as functional, cell-based. The gist of the method:
as §1

The subject of series [5] is A549. The experiment in a line: Immunomodulatory effect in human A549 cells assessed as reduction in basal release of [3H]arachidonic acid at 50 ug/ml up to 19 hrs by liquid scintillation counting. It counts as functional. Also noted: scale not given: the % may be the effect or the level left. Put shortly: (§2)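 A549 cells prelabeled 4 h with [3H]AA at 0.5 µCi/ml, washed, then kept in serum-free medium with 1 mg/ml BSA, alone or with rifampin, with sampling at set times. Supernatant radioactivity counted by liquid scintillation and given as % of incorporated label. Incorporation estimated by subtracting supernatant counts after labeling from the radioactivity added. Two independent experiments, n = 5 per group.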

The test system of series [6] is A549. The experiment in a line: Immunomodulatory effect in human A549 cells assessed as inhibition of Ca2+ ionophore A23187 stimulated-[3H]arachidonic acid release measured after 4 hrs of A23187 challenge by liquid scintillation counting. It counts as functional.
Series [7] can be described thus: Drug level in serum at 600 mg. It counts as ADME, cell-free.
Series [8] has as its system A549. The experiment in a line: Immunomodulatory effect in human A549 cells assessed as reduction in IL-1-beta-induced PGE2 formation at 50 ug/ml after 48 hrs by enzyme immunoassay. Also noted: scale not given: the % may be the effect or the level left. It counts as functional. Put shortly: (§3)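 A549 cells seeded at 1.5 x 10^5/well and grown 24 h, then held overnight in serum- and antibiotic-free medium. Cells exposed to IL-1ß (1 ng/ml) with or without rifampin (10 to 100 µg/ml) in fresh medium for 48 h, with DMSO vehicle at most 0.1%. Cleared supernatants stored at –70°C. PGE2 measured by enzyme immunoassay, triplicate wells.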

The subject of series [9] is A549. The experiment in a line: Immunomodulatory effect in human A549 cells assessed as inhibition of Ca2+ ionophore A23187 stimulated-[3H]arachidonic acid release measured after 2 hrs of A23187 challenge by liquid scintillation counting. It counts as functional.
The test system of series [10] is A549. In words: Immunomodulatory effect in human A549 cells assessed as reduction in IL-1-beta-induced [3H]arachidonic acid release at 10 to 100 ug/ml measured after 4 hrs of IL1-beta challenge by liquid scintillation counting. It counts as functional, cell-based. Put shortly:
as §1

Series [11] relates to A549. The experiment in a line: Immunomodulatory effect in human A549 cells assessed as reduction in IL-1-beta-induced PGE2 formation at 100 ug/ml after 48 hrs by enzyme immunoassay. It counts as functional, cell-based. The gist of the method:
as §3

Series [12] deals with A549. In words: Immunomodulatory effect in human A549 cells assessed as reduction in spontaneous release of [3H]arachidonic acid by liquid scintillation counting. It counts as functional, cell-based. Put shortly:
as §2

Series [13] relates to A549. In words: Immunomodulatory effect in human A549 cells assessed as reduction in IL-1-beta-induced [3H]arachidonic acid release at 50 ug/ml measured after 6 hrs of IL1-beta challenge by liquid scintillation counting. Also noted: scale not given: the % may be the effect or the level left. It counts as functional. Put shortly:
as §1

In series [14] the test system is A549. The experiment in a line: Immunomodulatory effect in human A549 cells assessed as reduction in IL-1-beta-induced PGE2 formation at 25 ug/ml after 48 hrs by enzyme immunoassay. It counts as functional. Also noted: scale not given: the % may be the effect or the level left. Put shortly:
as §3

For series [15], the system named is A549. In words: Immunomodulatory effect in human A549 cells assessed as reduction in IL-1-beta-induced [3H]arachidonic acid release at 50 ug/ml measured after 19 hrs of IL1-beta challenge by liquid scintillation counting. It counts as functional. More on the design: scale not given: the % may be the effect or the level left. The gist of the method:
as §1

Series [16] has as its system A549. In words: Immunomodulatory effect in human A549 cells assessed as inhibition of Ca2+ ionophore A23187 stimulated-[3H]arachidonic acid release measured after 45 mins of A23187 challenge by liquid scintillation counting. It counts as functional, cell-based.
Series [17] has as its system A549. The experiment in a line: Immunomodulatory effect in human A549 cells assessed as reduction in basal release of [3H]arachidonic acid at 50 ug/ml up to 2 hrs by liquid scintillation counting. It counts as functional. More on the design: scale not given: the % may be the effect or the level left. The gist of the method:
as §2

For the compound `CO[C@H]1/C=C/O[C@@]2(C)Oc3c(C)c(O)c4c(O)c(c(/C=N/N5CCN(C)CC5)c(O)c4c3C2=O)NC(=O)/C(C)=C\C=C\[C@H](C)[C@H](O)[C@@H](C)[C@@H](O)[C@@H](C)[C@H](OC(C)=O)[C@@H]1C` [RIFAMPIN], the Activity entry in the series on A549 [1] was “Non-toxic”; in the series on A549 [3] it was 53%; in the series on A549 [4] it was “Dose-dependent effect”; in the series with A549 [5], 34%; in the series with A549 [8] it was 59%; in the series with A549 [11] it was “Dose-dependent effect”. Also, the Activity entry is “Dose-dependent effect” in the series with A549 [12]; 79% in the series on A549 [13]; 45% in the series with A549 [14]; 95% with A549 [15]; 47% in the series with A549 [17]. The inhibition result in the series on A549 [2] and in the series with A549 [16] was “inactive” throughout. For the same compound, the “inhibition (INH)” value in the series on A549 [6] is 8.3%; in the series with A549 [9], 5.5%. The compound also came in with a Drug uptake in series [7] of 10 µg/mL. The result with A549 [10] was Active.
